Experimental data taken from ChEMBL document CHEMBL5107950, “Structure-based design of haloperidol analogues as inhibitors of acetyltransferase Eis from Mycobacterium tuberculosis to overcome kanamycin resistance” (RSC Med Chem, 2021).
Converted amounts (≈) assume the structure as drawn. The source made the active and inactive calls. No cut-off for these calls is given here.

What was measured:
J774.A1 [1] = test: Cytotoxicity against mouse J774.A1 cells assessed as reduction in cell viability at 50 uM incubated for 24 hrs by resazurin assay; assay type: toxicity, cell-based; settings: j774.a1, 24 h
Outline: (§1)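 Resazurin viability assay in DMEM + 10% FBS, 1% penicillin/streptomycin, 37 °C, 5% CO₂. Seeding: HEK-293 and J774A.1 at 1×10^4 cells/mL, A549 at 5×10^3 cells/mL. After 24 h, compounds added (0.78-200 μM, 0.5% DMSO final). Resazurin added 24 h later, read after 6 h. 1% Triton X as positive control. Quadruplicate.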

[2] = tested on: Mycobacterium tuberculosis; test: Potentiation of kanamycin-induced antibacterial activity against Mycobacterium tuberculosis K204 assessed as kanamycin MIC incubated for 1 day followed by kanamycin addition for 6 days and by Alamar blue assay; assay type: functional; settings: K204, 168 h, time 7 day
Outline: (§2)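 Mtb in 7H9 + 10% ADC, 0.05% Tween 80, 0.4% glycerol at 37 °C. Inoculum adjusted to OD600 0.2, diluted 1:25. Cells preincubated 24 h at 37 °C with compound (100 µL of 200 µM solution). KAN then added: H37Rv at 2.5 and 1.25 µg/mL; K204 at 10, 5, 2.5, 1.25 µg/mL. Incubated 6 days, AlamarBlue added, colour read at 24 and 48 h. MIC = lowest KAN with no colour change. At least twice in duplicate.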

J774.A1 [3] = test: Cytotoxicity against mouse J774.A1 cells assessed as reduction in cell viability at 100 uM incubated for 24 hrs by resazurin assay; assay type: toxicity, cell-based; settings: j774.a1, 24 h; outline: as §1
N-acetyltransferase Eis [4] = molecular target: T1, N-acetyltransferase Eis (Mycobacterium tuberculosis (strain ATCC 25618 / H37Rv), UniProt P9WFK7); test: Competitive inhibition of Mycobacterium tuberculosis Eis assessed as reduction in Eis-mediated kanamycin acetylation preincubated for 10 mins followed by substrate addition and measured for 2 to 5 mins using acetyl-CoA as substrate in presence of kanamycin by Lineweaver-Burk plot analysis
T1 sequence (P9WFK7 whole entry): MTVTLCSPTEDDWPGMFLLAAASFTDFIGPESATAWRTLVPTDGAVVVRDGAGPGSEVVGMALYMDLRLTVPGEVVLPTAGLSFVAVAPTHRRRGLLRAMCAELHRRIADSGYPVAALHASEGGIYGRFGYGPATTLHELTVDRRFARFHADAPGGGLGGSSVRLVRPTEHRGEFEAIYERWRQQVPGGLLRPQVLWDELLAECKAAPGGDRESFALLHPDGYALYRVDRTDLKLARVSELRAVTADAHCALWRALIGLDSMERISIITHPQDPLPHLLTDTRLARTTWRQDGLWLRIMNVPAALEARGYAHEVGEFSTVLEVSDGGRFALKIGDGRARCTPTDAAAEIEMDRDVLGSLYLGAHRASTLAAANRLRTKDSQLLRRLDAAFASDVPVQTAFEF
Outline: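 Same DTNB-coupled Eis acetylation assay used for IC50, run as Michaelis-Menten kinetics with inhibitor at 0-1 μM. Vmax and Km from these fits used to determine mode of inhibition. Quadruplicate.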

[5] = tested on: Mycolicibacterium smegmatis; test: Synergistic antibacterial activity against Mycobacterium smegmatis mc2 155 assessed as fold reduction in MIC value at 8 ug/ml in presence of spectinomycin by checkerboard assay; assay type: functional; settings: dose 8 µg/ml
[6] = tested on: Mycolicibacterium smegmatis; test: Synergistic antibacterial activity against Mycobacterium smegmatis mc2 155 assessed as fold reduction in MIC value at 8 ug/ml in presence of clarithromycin by checkerboard assay; assay type: functional; settings: dose 8 µg/ml
[7] = tested on: Mycobacterium intracellulare; test: Antibacterial activity against Mycobacterium intracellulare ATCC 13950 assessed as inhibition of bacterial growth incubated upto 3 weeks hrs by resazurin dye based double-dilution method; assay type: functional; settings: ATCC 13950, 504 h
Outline: (§3)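 Double-dilution broth MIC. Media: M. smegmatis, Mueller-Hinton; M. abscessus, 7H9 + 0.05% Tween80 + 0.4% glycerol; mc²6230, 7H9 + 0.05% tyloxapol, 0.5% glycerol, 10% OADC, 0.2% casamino acids, 24 µg/mL pantothenate; other mycobacteria, 7H9 + 0.05% Tween80, 0.4% glycerol, 10% ADC. Inoculum from agar set to 0.5 McFarland, then diluted 1:100.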

[8] = tested on: Mycobacteroides abscessus; test: Antibacterial activity against Mycobacterium abscessus ATCC 19977 assessed as inhibition of bacterial growth incubated upto 3 weeks hrs by resazurin dye based double-dilution method; assay type: functional; settings: ATCC 19977, 504 h; outline: as §3
Mycobacterium avium [9] = test: Antibacterial activity against Mycobacterium avium ATCC 25921 assessed as inhibition of bacterial growth incubated upto 3 weeks hrs by resazurin dye based double-dilution method; assay type: functional; settings: ATCC 25921, 504 h; outline: as §3
[10] = tested on: Mycobacterium tuberculosis; test: Antibacterial activity against Mycobacterium tuberculosis H37Ra ATCC NRS22 assessed as inhibition of bacterial growth incubated upto 3 weeks hrs by resazurin dye based double-dilution method; assay type: functional; settings: H37Ra ATCC NRS22, 504 h; outline: as §3
[11] = tested on: Mycobacterium tuberculosis; test: Potentiation of kanamycin-induced antibacterial activity against Mycobacterium tuberculosis H37Rv assessed as kanamycin MIC incubated for 1 day followed by kanamycin addition for 6 days and by Alamar blue assay; assay type: functional; settings: 168 h, time 7 day; outline: as §2
[12] = tested on: Mycolicibacterium smegmatis; test: Antibacterial activity against Mycobacterium smegmatis mc2 155 assessed as inhibition of bacterial growth incubated upto 3 weeks hrs by resazurin dye based double-dilution method; assay type: functional; settings: mc2 155, 504 h; outline: as §3
N-acetyltransferase Eis [13] = molecular target: T1, N-acetyltransferase Eis; test: Inhibition of Mycobacterium tuberculosis Eis assessed as Eis-mediated kanamycin acetylation preincubated for 10 mins followed by substrate addition and measured for 2 to 5 mins using acetyl-CoA as substrate in presence of kanamycin by UV-Vis spectroscopy analysis
Outline: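 Recombinant Eis (1 µM) mixed with KAN (400 µM) in 50 mM Tris-HCl pH 8.0 and preincubated 10 min with 5-fold serially diluted inhibitor (10% DMSO in buffer). Reaction started with AcCoA and DTNB (2 mM each, as added). Absorbance read every 30 s for 20 min. Initial rates (first 2-5 min) fitted to Hill plot for IC50. At least triplicate.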

HEK293 [14] = test: Cytotoxicity against human HEK293 cells assessed as reduction in cell viability at 200 uM incubated for 24 hrs by resazurin assay; assay type: toxicity, cell-based; settings: hek293, 24 h; outline: as §1
A549 [15] = test: Cytotoxicity against human A549 cells assessed as reduction in cell viability at 50 to 200 uM incubated for 24 hrs by resazurin assay; assay type: toxicity, cell-based; settings: a549, 24 h, dose 50-200 µM; outline: as §1
A549 [16] = test: Cytotoxicity against human A549 cells assessed as reduction in cell viability at 25 uM incubated for 24 hrs by resazurin assay; assay type: toxicity, cell-based; settings: a549, 24 h; outline: as §1
[17] = tested on: Mycobacterium tuberculosis; test: Antibacterial activity against Mycobacterium tuberculosis H37Rv assessed as inhibition of bacterial growth at 100 uM incubated for 24 hrs by Alamar blue assay; assay type: functional, organism-based
[18] = Metabolic stability in human liver microsomes at 2 to 4 uM incubated for 30 mins by LC-MS/MS analysis; assay type: ADME, Microsome; settings: dose 2-4 µM, read-out: Stability
J774.A1 [19] = test: Cytotoxicity against mouse J774.A1 cells assessed as reduction in cell viability at 25 uM incubated for 24 hrs by resazurin assay; assay type: toxicity, cell-based; settings: j774.a1, 24 h; outline: as §1
[20] = tested on: Mycobacterium tuberculosis; test: Antibacterial activity against Mycobacterium tuberculosis K204 assessed as inhibition of bacterial growth at 100 uM incubated for 24 hrs by Alamar blue assay; assay type: functional, organism-based
[21] = Metabolic stability in mouse liver microsomes at 2 to 4 uM incubated for 30 mins by LC-MS/MS analysis; assay type: ADME, Microsome; settings: dose 2-4 µM, read-out: Stability
HEK293 [22] = test: Cytotoxicity against human HEK293 cells assessed as reduction in cell viability at 25 uM incubated for 24 hrs by resazurin assay; assay type: toxicity, cell-based; settings: hek293, 24 h; outline: as §1
Escherichia coli = test: Antibacterial activity against Escherichia coli MC1061 assessed as inhibition of bacterial growth incubated upto 3 weeks hrs by resazurin dye based double-dilution method; assay type: functional, organism-based
[23] = tested on: Mycobacterium intracellulare; test: Antibacterial activity against Mycobacterium intracellulare ATCC 13950 in presence of clofazimine by checkerboard assay; assay type: functional, organism-based
Outline: (§4)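 Checkerboard in 96-well plates. Antibiotic two-fold serially diluted along columns, haloperidol derivative two-fold along rows. Bacteria prepared as for the MIC determination. MICs alone and in combination used to calculate FICI. At least duplicate independent trials.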

Mycobacterium avium [24] = test: Antibacterial activity against Mycobacterium avium ATCC 25921 in presence of spectinomycin by checkerboard assay; assay type: functional, organism-based; outline: as §4
[25] = tested on: Mycobacteroides abscessus; test: Synergistic antibacterial activity against Mycobacterium abscessus ATCC 19977 in presence of clofazimine by checkerboard assay; assay type: functional, organism-based; outline: as §4
Mycobacterium avium [26] = test: Antibacterial activity against Mycobacterium avium ATCC 25921 in presence of clarithromycin by checkerboard assay; assay type: functional, organism-based; outline: as §4
Mycobacterium avium [27] = test: Antibacterial activity against Mycobacterium avium ATCC 25921 in presence of clofazimine by checkerboard assay; assay type: functional, organism-based; outline: as §4
[28] = tested on: Mycobacterium tuberculosis; test: Synergistic antibacterial activity against Mycobacterium tuberculosis H37Ra ATCC NRS22 in presence of spectinomycin by checkerboard assay; assay type: functional, organism-based; outline: as §4
[29] = tested on: Mycobacterium intracellulare; test: Antibacterial activity against Mycobacterium intracellulare ATCC 13950 in presence of spectinomycin by checkerboard assay; assay type: functional, organism-based; outline: as §4
[30] = tested on: Mycolicibacterium smegmatis; test: Synergistic antibacterial activity against Mycobacterium smegmatis mc2 155 assessed as fold reduction in MIC value at 8 ug/ml in presence of clofazimine by checkerboard assay; assay type: functional, organism-based; settings: dose 8.0 µg/ml
[31] = tested on: Mycobacterium intracellulare; test: Antibacterial activity against Mycobacterium intracellulare ATCC 13950 in presence of clarithromycin by checkerboard assay; assay type: functional, organism-based; outline: as §4
[32] = tested on: Mycobacteroides abscessus; test: Synergistic antibacterial activity against Mycobacterium abscessus ATCC 19977 assessed as reduction in bacterial growth presence of spectinomycin by checkerboard assay; assay type: functional, organism-based; outline: as §4

SMILES: O=C(CCCN1CCC(O)(c2ccc(Cl)cc2)CC1)c1ccc(F)cc1 [HALOPERIDOL]
- Activity (J774.A1 [1]): 100%
- MIC [2]: 5 µg/mL
- Activity (J774.A1 [3]): Toxic
- Ki (N-acetyltransferase Eis [4]): 390 nM
- fold change (FC) [5]: 16
- fold change (FC) [6]: 4
- MIC [7]: 62.5 µM (≈ 23.5 µg/mL)
- MIC [8]: > 62.5 µM
- MIC (Mycobacterium avium [9]): 62.5 µM (≈ 23.5 µg/mL)
- MIC [10]: 31.3 µM (≈ 11.8 µg/mL)
- MIC [11]: ≤ 1.25 µg/mL
- MIC [12]: > 62.5 µM
- IC50 (N-acetyltransferase Eis [13]): 390 nM
- Activity (HEK293 [14]): Non-Toxic
- Activity (A549 [15]): 70%

SMILES: CC(C)(C)c1ccc(C(=O)CCCN2CCC(O)(c3ccc(Cl)cc3)CC2)cc1
- Activity (A549 [16]): Toxic
- inhibition [17]: Active
- fold change (FC) [5]: 16
- fold change (FC) [6]: 4
- remaining at 0.5 h [18]: 60%
- MIC [7]: 7.8 µM (≈ 3.23 µg/mL)
- Activity (J774.A1 [19]): Toxic
- MIC [8]: > 62.5 µM
- MIC (Mycobacterium avium [9]): 7.8 µM (≈ 3.23 µg/mL)
- MIC [10]: 3.9 µM (≈ 1.61 µg/mL)
- MIC [12]: 15.6 µM (≈ 6.46 µg/mL)
- inhibition [20]: Active
- remaining at 0.5 h [21]: 68%
- IC50 (N-acetyltransferase Eis [13]): > 200000 nM
- Activity (HEK293 [22]): Toxic
- inhibition (Escherichia coli): Active

SMILES: O=C(CCCN1CCC(O)(c2ccc(Br)cc2)CC1)c1ccc(Cl)cc1
- Activity [23]: Active
- Activity (Mycobacterium avium [24]): Active
- MIC [2]: 10 µg/mL
- Activity [25]: Active
- Activity (Mycobacterium avium [26]): Active
- fold change (FC) [5]: 16
- fold change (FC) [6]: 4
- remaining at 0.5 h [18]: 36%
- Activity (Mycobacterium avium [27]): Active
- MIC [7]: 62.5 µM (≈ 27.3 µg/mL)
- Activity [28]: Active
- MIC [8]: > 62.5 µM
- Activity [29]: Active
- MIC (Mycobacterium avium [9]): > 62.5 µM
- MIC [10]: 7.8 µM (≈ 3.41 µg/mL)
- MIC [11]: ≤ 1.25 µg/mL
- MIC [12]: 31.3 µM (≈ 13.7 µg/mL)
- remaining at 0.5 h [21]: 83%
- IC50 (N-acetyltransferase Eis [13]): 1100 nM
- Activity [30]: Active
- Activity [31]: Active
- Activity [32]: Active

SMILES: CC(C)(C)c1ccc(C(=O)CCCN2CCC(O)(c3ccc(Br)cc3)CC2)cc1
- Activity (A549 [16]): Toxic
- inhibition [17]: Active
- fold change (FC) [5]: 16
- fold change (FC) [6]: 4
- remaining at 0.5 h [18]: 56%
- MIC [7]: 7.8 µM (≈ 3.58 µg/mL)
- Activity (J774.A1 [19]): Toxic
- MIC [8]: > 62.5 µM
- MIC (Mycobacterium avium [9]): 7.8 µM (≈ 3.58 µg/mL)
- MIC [10]: 3.9 µM (≈ 1.79 µg/mL)
- MIC [12]: 15.6 µM (≈ 7.15 µg/mL)
- inhibition [20]: Active
- remaining at 0.5 h [21]: 58%
- IC50 (N-acetyltransferase Eis [13]): > 200000 nM
- Activity (HEK293 [22]): Toxic
- inhibition (Escherichia coli): Active
